This is an account of results in ChEMBL document CHEMBL1137772, “Site-activated multifunctional chelator with acetylcholinesterase and neuroprotective-neurorestorative moieties for Alzheimer's therapy” (J Med Chem, 2009).

The source made the active and inactive calls. The rule behind the calls is not given here.

By IC50 is commonly meant the concentration that inhibits the measured activity by half. Read a low IC50 as greater potency.

Series [1] has as its system SH-SY5Y. The series is described as follows: Cytotoxicity against human SH-SY5Y cells assessed as cell viability at 1 uM after 48 hrs by MTT assay relative to control. The format is cell-based. Summed up: (§1)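 Human SH-SY5Y neuroblastoma cells were exposed to compound for 48 h, and viability was read by MTT assay. Mean ± SEM of three independent experiments.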
On the technique in general: Formazan colour is commonly taken as a measure of viable cells.

The subject of series [2] is SH-SY5Y. Nature of the series: Cytotoxicity against human SH-SY5Y cells assessed as decrease in cell viability at 10 uM after 48 hrs by MTT assay relative to control. The format is cell-based. The essentials: as §1
Series [3] has as its system SH-SY5Y. The series is described as follows: Cytotoxicity against human SH-SY5Y cells assessed as decrease in cell viability at 25 uM after 48 hrs by MTT assay relative to control. It is filed as cell-based. The essentials:
as §1

The test system of series [4] is SH-SY5Y. The series is described as follows: Cytotoxicity against human SH-SY5Y cells assessed as decrease in cell viability at 50 uM after 48 hrs by MTT assay relative to control. The format is cell-based. The essentials:
as §1

The target in series [5] is T1, Acetylcholinesterase (Rattus norvegicus) (UniProt P37136).
T1 sequence (whole entry): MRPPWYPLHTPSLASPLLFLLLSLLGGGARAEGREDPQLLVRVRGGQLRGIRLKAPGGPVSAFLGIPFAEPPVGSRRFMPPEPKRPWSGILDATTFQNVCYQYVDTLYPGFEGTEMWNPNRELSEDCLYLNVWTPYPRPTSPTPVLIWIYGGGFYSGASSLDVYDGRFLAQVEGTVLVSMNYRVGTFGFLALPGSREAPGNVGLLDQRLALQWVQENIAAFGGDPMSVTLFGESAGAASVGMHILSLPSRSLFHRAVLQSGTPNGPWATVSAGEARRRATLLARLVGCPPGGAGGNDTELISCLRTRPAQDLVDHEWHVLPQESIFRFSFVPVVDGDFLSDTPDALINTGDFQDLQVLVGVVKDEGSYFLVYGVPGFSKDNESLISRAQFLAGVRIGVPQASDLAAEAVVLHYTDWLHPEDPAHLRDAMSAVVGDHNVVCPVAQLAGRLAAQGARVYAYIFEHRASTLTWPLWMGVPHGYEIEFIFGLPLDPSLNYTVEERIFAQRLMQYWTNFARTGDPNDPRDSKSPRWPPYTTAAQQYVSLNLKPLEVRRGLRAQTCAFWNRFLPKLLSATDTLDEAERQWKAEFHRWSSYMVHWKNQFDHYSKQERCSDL
The series is described as follows: Inhibition of AChE in Wistar rat brain homogenates at 1 uM by Ellman's method. Particulars: TDE = time-dependent effect. The format is tissue-based. Summed up:
(§2)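 Modified Ellman method on rat brain homogenate enzymes, with acetylthiocholine as AChE substrate and butyrylthiocholine as BuChE substrate. For concentration–response, enzymes were preincubated with inhibitor for 3 h, and IC50 was obtained by nonlinear curve fitting. Mean ± SEM of three to five independent experiments, each in triplicate. The 1 µM AChE inhibition was followed as a time course.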
For orientation: Ellman's reagent forms a yellow product with free thiols.

Series [6] concerns the target Butyrylcholinesterase (Rattus norvegicus) (UniProt Q9JKC1). The series is described as follows: Inhibition of BuChE in Wistar rat brain homogenates at 1 uM by Ellman's method. The format is tissue-based. To be noted: TDE = time-dependent effect.
Series [7] addresses T2, Acetylcholinesterase (Rattus norvegicus, UniProt P37136).
T2 sequence (P37136 whole entry): T1 sequence (whole entry)
The series is described as follows: Inhibition of AChE in Wistar rat brain homogenates by Ellman's method. The format is tissue-based. The essentials: as §2

Series [8] addresses Butyrylcholinesterase (Rattus norvegicus, UniProt Q9JKC1). The series is described as follows: Inhibition of BuChE in Wistar rat brain homogenates by Ellman's method. It is filed as tissue-based. The essentials: as §2
Series [9] is filed under the species Rattus norvegicus. The series is described as follows: Selectivity ratio of IC50 for BuChE to IC50 for AChE in Wistar rat brain homogenates. It is filed as tissue-based. The essentials: as §2
Series [10] has as its target Acetylcholinesterase (Electrophorus electricus) (UniProt O42275). Nature of the series: Induction of electric eel AChE-mediated drug hydrolysis assessed as release of HLA20-iron complex at 0.2 mM by UV visible spectroscopy in presence of FeSO4. The essentials:
(§3)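 UV/vis absorption spectra were recorded in 5% NH4Ac, pH 7. Prochelator (0.2 mM) was activated before adding CuSO4 or FeSO4 (0.2 mM).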

The target is the same in series [11]. The series is described as follows: […] of electric eel AChE-mediated drug hydrolysis assessed as release of HLA20-copper complex at 0.2 mM by UV visible spectroscopy in presence of CuSO4. The essentials: as §3

Acetylcholinesterase (Electrophorus electricus), sequence (O42275 24-633 limits assumed): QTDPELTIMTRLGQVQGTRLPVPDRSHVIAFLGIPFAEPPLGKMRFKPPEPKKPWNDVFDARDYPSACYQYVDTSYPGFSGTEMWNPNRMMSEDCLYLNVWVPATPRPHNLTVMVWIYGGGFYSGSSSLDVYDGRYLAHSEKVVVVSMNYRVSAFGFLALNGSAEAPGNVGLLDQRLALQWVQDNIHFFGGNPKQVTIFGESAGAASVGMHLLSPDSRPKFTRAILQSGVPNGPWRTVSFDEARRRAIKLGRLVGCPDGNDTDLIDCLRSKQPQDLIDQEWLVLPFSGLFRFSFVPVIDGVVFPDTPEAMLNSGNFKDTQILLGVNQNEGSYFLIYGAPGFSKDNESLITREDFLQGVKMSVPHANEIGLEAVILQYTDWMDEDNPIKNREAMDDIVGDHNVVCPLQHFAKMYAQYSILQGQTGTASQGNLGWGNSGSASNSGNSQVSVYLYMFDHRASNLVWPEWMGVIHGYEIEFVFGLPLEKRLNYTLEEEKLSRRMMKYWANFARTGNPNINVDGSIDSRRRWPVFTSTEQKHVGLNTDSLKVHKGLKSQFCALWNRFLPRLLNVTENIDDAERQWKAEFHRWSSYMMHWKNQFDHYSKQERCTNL
Butyrylcholinesterase (Rattus norvegicus), sequence (Q9JKC1 as listed by the source): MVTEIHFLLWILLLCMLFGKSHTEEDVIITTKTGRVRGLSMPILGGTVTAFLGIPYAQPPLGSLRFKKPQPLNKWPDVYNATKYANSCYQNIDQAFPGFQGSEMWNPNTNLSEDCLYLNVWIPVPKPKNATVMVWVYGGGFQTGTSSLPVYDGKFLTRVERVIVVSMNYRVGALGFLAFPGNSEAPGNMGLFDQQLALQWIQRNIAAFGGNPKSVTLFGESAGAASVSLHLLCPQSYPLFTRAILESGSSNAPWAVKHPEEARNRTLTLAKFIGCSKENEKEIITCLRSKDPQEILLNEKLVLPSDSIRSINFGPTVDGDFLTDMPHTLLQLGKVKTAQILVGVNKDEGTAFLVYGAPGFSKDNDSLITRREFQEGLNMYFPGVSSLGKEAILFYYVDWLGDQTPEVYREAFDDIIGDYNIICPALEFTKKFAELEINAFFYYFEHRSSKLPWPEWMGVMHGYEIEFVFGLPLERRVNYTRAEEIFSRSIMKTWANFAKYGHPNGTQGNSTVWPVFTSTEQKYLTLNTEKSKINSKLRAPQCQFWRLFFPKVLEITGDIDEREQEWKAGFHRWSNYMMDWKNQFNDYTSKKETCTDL
Butyrylcholinesterase, sequence (Q9JKC1 whole entry): as the sequence (Q9JKC1 as listed by the source) above

`C#CCN1CCN(Cc2ccc(O)c3ncccc23)CC1`: the Activity entry in [1] is given as “Non-toxic”; in [2], 60%; in series [3], 87%; in series [4], 98%.

As to `C#CCN1CCN(Cc2ccc(OC(=O)N(C)C)c3ncccc23)CC1`, the Activity entry in [5] is “tde”; in [6] it was “tde”; in series [1] it was “Non-toxic”; in series [2] it was “Non-toxic”; in series [3], “Toxic”; in [4] it was “Toxic”. Moreover, the figures for the IC50 in [7] and in [8] were 0.5 µM and 42.6 µM, respectively. In [9], the Ratio IC50 was found to be 85. Moreover, the result in series [10] and in [11] was Active.

Consider `CCN(C)C(=O)Oc1cccc([C@H](C)N(C)C)c1`, for which the Activity entry in [5] and in series [6] was “tde” each time.
